The values that follow come from ChEMBL document CHEMBL1124725, “Inhibition of steroid 5 alpha-reductase by unsaturated 3-carboxysteroids” (J Med Chem, 1990).

Each structure is given as a SMILES string. Some results are limits rather than exact numbers.

For assay [1], the target named is T1, 3-oxo-5-alpha-steroid 4-dehydrogenase 2 (Homo sapiens, UniProt P31213).
T1 sequence (P31213 whole entry): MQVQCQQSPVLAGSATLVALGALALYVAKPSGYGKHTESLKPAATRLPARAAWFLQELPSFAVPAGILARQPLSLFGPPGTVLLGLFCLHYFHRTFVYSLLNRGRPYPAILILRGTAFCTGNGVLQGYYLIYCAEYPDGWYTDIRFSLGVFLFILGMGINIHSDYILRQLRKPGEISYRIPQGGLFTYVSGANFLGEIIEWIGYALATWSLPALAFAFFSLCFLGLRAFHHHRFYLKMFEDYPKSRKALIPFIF
As to the kind of experiment: In vitro inhibition of Steroid 5-alpha-reductase in human prostatic tissue. To be noted: read-out: Ki app. Put shortly:
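Microsomes from surgically derived benign hyperplastic human prostate. Incubation was in 50 mM sodium citrate, pH 5.0, with 400 μM NADPH at 37 °C for 20–30 min, with ≤20% of T consumed. The reaction was quenched with ethyl acetate, and the read-out was total 5α-reduced products (DHT + ADIOL). Ki,app came from Dixon plots, or IC50 if nonlinear; ranges span microsome preparations.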

Assay [2] concerns the target T2, Steroid 5-alpha-reductase (Rattus norvegicus, UniProt P24008+P31214).
T2 sequence (P24008 whole entry): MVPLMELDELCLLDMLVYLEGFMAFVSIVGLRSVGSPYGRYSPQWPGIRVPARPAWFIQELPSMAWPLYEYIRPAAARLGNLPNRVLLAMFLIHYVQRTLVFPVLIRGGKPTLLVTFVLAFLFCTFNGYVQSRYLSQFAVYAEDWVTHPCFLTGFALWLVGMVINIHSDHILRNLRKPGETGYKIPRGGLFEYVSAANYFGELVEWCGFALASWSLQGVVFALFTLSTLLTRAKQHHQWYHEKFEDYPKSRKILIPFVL
T2 sequence (P31214 whole entry): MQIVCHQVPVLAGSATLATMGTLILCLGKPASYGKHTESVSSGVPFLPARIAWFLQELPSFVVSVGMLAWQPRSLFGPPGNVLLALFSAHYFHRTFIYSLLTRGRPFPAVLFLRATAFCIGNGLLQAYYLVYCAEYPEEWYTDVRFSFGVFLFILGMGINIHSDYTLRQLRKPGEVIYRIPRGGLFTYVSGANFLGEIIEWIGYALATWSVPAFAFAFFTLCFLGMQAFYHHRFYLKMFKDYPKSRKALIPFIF
As to the kind of experiment: In vitro inhibition of Steroid 5-alpha-reductase in rat ventral prostates. Format: tissue-based, Prostate gland. Put shortly:
(§1)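 Rat ventral prostate microsomes were incubated with [14C]T (1.2 μM) and test compound (0–10 μM), both dried from ethanol. Buffer was 20 mM sodium phosphate, pH 6.6, with 400 μM NADPH, at 37 °C for 20–30 min, keeping T consumption ≤20%. After ethyl acetate quench, DHT plus […] formation was measured. Apparent Ki came from Dixon analysis, or IC50 for hyperbolic inhibition; ranges reflect different enzyme preparations.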

Assay [3] deals with T1, 3-oxo-5-alpha-steroid 4-dehydrogenase 2. The assay can be described thus: In vitro inhibitory activity against Steroid 5-alpha-reductase was determined in human prostatic tissue expressed as apparent inhibition constant; Range is 7-12. The note with it: read-out: Ki app. Put shortly: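 Microsomes from surgically derived benign hyperplastic human prostate. [14C]T (1.2 μM) and inhibitor (0–10 μM) were dried down from ethanol. Incubation was in 50 mM sodium citrate, pH 5.0, with 400 μM NADPH at 37 °C for 20–30 min, with ≤20% of T consumed. The reaction was quenched with ethyl acetate, and the read-out was total 5α-reduced products (DHT + ADIOL). Ki,app came from Dixon plots, or IC50 if nonlinear; ranges span microsome preparations.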

Assay [4] deals with T2, Steroid 5-alpha-reductase. As to the kind of experiment: In vitro inhibitory activity against Steroid 5-alpha-reductase was determined in rat ventral prostates expressed as apparent inhibition constant; Range is 35-50. The format is tissue-based, Prostate gland. An outline of the steps: as §1
Assay [5] has as its target T1, 3-oxo-5-alpha-steroid 4-dehydrogenase 2. The assay can be described thus: In vitro inhibitory activity against Steroid 5-alpha-reductase was determined in human prostatic tissue expressed as apparent inhibition constant; Range is 7-18. To be noted: read-out: Ki app.
The target is the same in assay [6]. The assay can be described thus: In vitro inhibitory activity against Steroid 5-alpha-reductase was determined in human prostatic tissue expressed as apparent inhibition constant; Range is 700-900.
Assay [7] has the same target. As to the kind of experiment: In vitro inhibitory activity against 5-alpha reductase was determined in human prostatic tissue expressed as apparent inhibition constant. The note with it: read-out: Ki app. Put shortly:
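Microsomes from surgically obtained benign hyperplastic human prostate; 50 mM sodium citrate, pH 5.0, 37 °C, 20–30 min. Substrate [14C]testosterone 1.2 μM, NADPH 400 μM final, inhibitor 0–10 μM. Read-out is conversion to total 5α-reduced metabolites (DHT plus 5α-androstanediol), keeping T consumption ≤20%. Ki,app from Dixon analysis for linear inhibitors; ranges given across microsome preparations.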

The target of assay [8] is T2, Steroid 5-alpha-reductase. As to the kind of experiment: In vitro inhibitory activity against 5-alpha reductase was determined in rat ventral prostates expressed as apparent inhibition constant. Format: tissue-based, Prostate gland. Put shortly: as §1
Assay [9] deals with T2, Steroid 5-alpha-reductase. The assay can be described thus: In vitro inhibitory activity against Steroid 5-alpha-reductase was determined in rat ventral prostates expressed as apparent inhibition constant; Range is 20-30. The format is tissue-based, Prostate gland. An outline of the steps:
as §1

`CC(C)N(C(=O)[C@H]1CCC2C3CCC4=C[C@@H](C(=O)O)CC[C@]4(C)C3CC[C@@]21C)C(C)C` (stereo partly drawn): the Ki in [1] came out at 0.2 µM. In addition, the Ki app in [2] stood at 2 µM.
The matching figures for `CC(C)N(C(=O)[C@H]1CCC2C3CCC4=C[C@H](C(=O)O)CC[C@]4(C)C3CC[C@@]21C)C(C)C` (stereo partly drawn): 0.57 µM and > 10 µM.
In the same order, the values of `C[C@]12CCC(C(=O)O)=CC1=CCC1C2CC[C@@]2(C)C1CC[C@@H]2C#N` (stereo partly drawn) are 0.79 µM and 0.14 µM.
For the compound `CC(C)N(C(=O)[C@H]1CCC2C3CC[C@H]4C=C(C(=O)O)C=C[C@]4(C)C3CC[C@@]21C)C(C)C` (stereo partly drawn), the Ki in [1] amounted to 0.062 µM. For the same compound, the Ki app in [2] was 0.065 µM.
The matching figures for `CC(C)N(C(=O)[C@H]1CCC2C3CCC4=CC(C(=O)O)=CC[C@]4(C)C3CC[C@@]21C)C(C)C` (stereo partly drawn): 0.052 µM and 0.12 µM.
As to `CC(C)N(C(=O)[C@H]1CCC2C3CCC4=C[C@@](O)(C(=O)O)CC[C@]4(C)C3CC[C@@]21C)C(C)C` (stereo partly drawn), the Ki in assay [1] stood at 0.32 µM. In addition, the Ki app in assay [2] is > 10 µM.
With `CC(C)N(C(=O)[C@H]1CCC2C3CC(F)=C4C=C(C(=O)O)CC[C@]4(C)C3CC[C@@]21C)C(C)C` (stereo partly drawn), in assay [1], the Ki came to 0.032 µM. This compound also yielded a Ki app in assay [2] of 0.033 µM.
The matching figures for `CC(C)N(C(=O)[C@H]1CCC2C3CC[C@H]4CC(C(=O)O)=CC[C@]4(C)C3CC[C@@]21C)C(C)C` (stereo partly drawn): 0.085 µM and 0.11 µM.
In the same order, the values of `CC(CO)[C@@H]1CCC2C3CCC4C=C(C(=O)O)CC[C@]4(C)C3CC[C@@]21C` (stereo partly drawn) are 5 µM and 0.155 µM.
In the same order, the values of `CC(C)N(C(=O)[C@H]1CCC2C3CCC4=C[C@](O)(C(=O)O)CC[C@]4(C)C3CC[C@@]21C)C(C)C` (stereo partly drawn) are 0.22 µM and > 10 µM.
Regarding `CC(C)(C)NC(=O)[C@H]1CC[C@H]2[C@@H]3CC[C@H]4C=C(C(=O)O)CC[C@]4(C)[C@H]3CC[C@]12C`, the Ki in assay [1] was 0.11 µM. The Ki app in assay [2] is 0.011 µM.
The compound `CC(C)N(C(=O)[C@H]1CC[C@H]2[C@@H]3CC[C@H]4C(F)=C(C(=O)O)CC[C@]4(C)[C@H]3CC[C@]12C)C(C)C` had a Ki app in [2] of 0.035 µM.
On to `CC(C)N(C(=O)[C@H]1CCC2C3C=CC4=CC(C(=O)O)=CC[C@]4(C)C3CC[C@@]21C)C(C)C` (stereo partly drawn), for which, in assay [3], the Ki was determined as 0.007 µM. Besides, the Ki app in [2] turned out to be 0.3 µM.
As for `CC(C)N(C(=O)[C@H]1CCC2C3CC=C4C=C(C(=O)O)CC[C@]4(C)C3CC[C@@]21C)C(C)C` (stereo partly drawn), the Ki app in assay [4] amounted to 0.035 µM. Further, the Ki in assay [5] was 0.007 µM.
As for `CC(C)N(C(=O)[C@H]1CC[C@H]2[C@@H]3CC[C@H]4CC(C(=O)O)CC[C@]4(C)[C@H]3CC[C@]12C)C(C)C` (stereo partly drawn), the Ki in assay [1] is 2.2 µM. The compound also showed a Ki app in assay [2] of 0.34 µM.
`CC(C)N(C(=O)[C@H]1CCC2C3CCC4=C(CCC(C(=O)O)=C4)C3CC[C@@]21C)C(C)C` (stereo partly drawn) had a Ki app in assay [2] of 0.29 µM.
The same measure, in the same setting: in the case of `CC(C)N(C(=O)[C@H]1CCC2C3CC=C4C=C(C(=O)O)CC[C@@H]4C3CC[C@@]21C)C(C)C` (stereo partly drawn) it was 0.14 µM; in that of `CC1=C2C=C(C(=O)O)CC[C@]2(C)C2CC[C@@]3(C)C(CC[C@@H]3C(=O)N(C(C)C)C(C)C)C2C1` (stereo partly drawn), 0.2 µM.
For `CC1=C(C(=O)O)CC[C@@]2(C)C1=CCC1C2CC[C@@]2(C)C1CC[C@@H]2C(=O)N(C(C)C)C(C)C` (stereo partly drawn), the Ki in assay [1] amounted to 0.035 µM. In addition, the Ki app in assay [2] is 0.07 µM.
In the same order, the values of `CC(C)N(C(=O)[C@H]1CCC2C3CC=C4C=C(C(=O)O)CC[C@]4(C)C3C=C[C@@]21C)C(C)C` (stereo partly drawn) are 0.007 µM and 0.047 µM.
In the same order, the values of `CC(C)N(C(=O)[C@H]1CCC2C3CC=C4C=C(C(=O)O)C=C[C@]4(C)C3CC[C@@]21C)C(C)C` (stereo partly drawn) are 0.06 µM and 0.6 µM.
On to `CC(C)N(C(=O)[C@H]1CCC2C3CC(C(F)(F)F)=C4C=C(C(=O)O)CC[C@]4(C)C3CC[C@@]21C)C(C)C` (stereo partly drawn), for which, in [6], the IC50 (as a rule, the concentration that inhibits the measured activity by half) is 0.7 µM. In assay [2], this compound yielded a Ki app of 1 µM.
With `CC(C)N(C(=O)[C@H]1CCC2C3CC[C@H]4C=C(C(=O)O)CC[C@]4(C)C3CC[C@@]21C)C(C)C` (stereo partly drawn), the Ki in assay [7] turned out to be 0.03 µM. The Ki app in assay [8] came to 0.07 µM.
As to `CC(C)(C)NC(=O)[C@H]1CC[C@H]2[C@@H]3CC=C4C=C(C(=O)O)CC[C@]4(C)[C@H]3CC[C@]12C` [EPRISTERIDE], the Ki app in assay [9] was determined as 0.02 µM.
